Compounds with a hit are over-represented: about 5.5% of the library has one in this group of screens.
WT yeast gro inh = growth inhibition of WT strain, primary screen, mitochondrial fusion inhibitor project, WT and mutant strains, chemical genetic | inhibition, % at 10 µM | mitochondrial fusion phenotypic screen | actives 2.1% (n = 190,000) | AID 1362, 2008; in the data active = inhibition above about 58%; tested in S. cerevisiae
Yeast lifespan up = compounds extending yeast replicative lifespan, primary screen, S. cerevisiae, OD615 | S. cerevisiae growth with nicotinamide; deaD strain in restrictive glucose medium | inhibition of the nicotinamide effect, % at 10 µM | actives 0.68% (n = 130,000) | AID 775, 2007;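 active = inhibition above a set limit, placed 3 SD over the median of all compounds, cut at about 26% in these data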;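 also: 0% = nicotinamide-treated wells and 100% = cells grown without nicotinamide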
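assay system = DeaD-strain S. cerevisiae | buffer or medium = restrictive glucose medium | reagent = 1.5 mM nicotinamide | compound = 10 µM single point, 0.25% DMSO | incubation = 48 h compound exposure at 30 °C, humidified | signal = OD615 measurement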
BB579 growth dn = growth inhibitors of yeast BB579 in restrictive medium, primary screen, yeast lifespan-shortening project, S. cerevisiae | actives 0.51% (n = 140,000) | OD615, 48 h | inhibition, % at 10 µM;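 active = inhibition above a set limit, 3 SD over the mean compound inhibition, cut at about 44% in these data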
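System: DeaD yeast strain BB579; buffer or medium: CSMM-D dextrose restrictive medium; technique: OD at 615 nm; schedule: 4 h cell preincubation, 48 h compound exposure, 30 °C humidified; doses: single 10 µM dose; controls: amphotericin B 10 µg/mL, positive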
Cl transport mod = KCC2 cotransporter modulators, thallium flux, primary screen, cell-based, HEK293 KCC2, FluoZin-2 fluorescence, MLSMR; KCC2 cells, thallium flux FluoZin-2 fluorescence; B-score of Tl+ flux slope (higher = more flux/activation; lower = inhibition) at 10 µM; actives 2.2% (n = 190,000);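 active = thallium flux slope and its plate-corrected score both differing from the plate sample mean at a set confidence after two filtering rounds, in either direction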;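 also: slope of fluorescence scaled to starting intensity during 10 to 20 s after thallium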
Target sequence (Q9H2X9 whole entry, looked up): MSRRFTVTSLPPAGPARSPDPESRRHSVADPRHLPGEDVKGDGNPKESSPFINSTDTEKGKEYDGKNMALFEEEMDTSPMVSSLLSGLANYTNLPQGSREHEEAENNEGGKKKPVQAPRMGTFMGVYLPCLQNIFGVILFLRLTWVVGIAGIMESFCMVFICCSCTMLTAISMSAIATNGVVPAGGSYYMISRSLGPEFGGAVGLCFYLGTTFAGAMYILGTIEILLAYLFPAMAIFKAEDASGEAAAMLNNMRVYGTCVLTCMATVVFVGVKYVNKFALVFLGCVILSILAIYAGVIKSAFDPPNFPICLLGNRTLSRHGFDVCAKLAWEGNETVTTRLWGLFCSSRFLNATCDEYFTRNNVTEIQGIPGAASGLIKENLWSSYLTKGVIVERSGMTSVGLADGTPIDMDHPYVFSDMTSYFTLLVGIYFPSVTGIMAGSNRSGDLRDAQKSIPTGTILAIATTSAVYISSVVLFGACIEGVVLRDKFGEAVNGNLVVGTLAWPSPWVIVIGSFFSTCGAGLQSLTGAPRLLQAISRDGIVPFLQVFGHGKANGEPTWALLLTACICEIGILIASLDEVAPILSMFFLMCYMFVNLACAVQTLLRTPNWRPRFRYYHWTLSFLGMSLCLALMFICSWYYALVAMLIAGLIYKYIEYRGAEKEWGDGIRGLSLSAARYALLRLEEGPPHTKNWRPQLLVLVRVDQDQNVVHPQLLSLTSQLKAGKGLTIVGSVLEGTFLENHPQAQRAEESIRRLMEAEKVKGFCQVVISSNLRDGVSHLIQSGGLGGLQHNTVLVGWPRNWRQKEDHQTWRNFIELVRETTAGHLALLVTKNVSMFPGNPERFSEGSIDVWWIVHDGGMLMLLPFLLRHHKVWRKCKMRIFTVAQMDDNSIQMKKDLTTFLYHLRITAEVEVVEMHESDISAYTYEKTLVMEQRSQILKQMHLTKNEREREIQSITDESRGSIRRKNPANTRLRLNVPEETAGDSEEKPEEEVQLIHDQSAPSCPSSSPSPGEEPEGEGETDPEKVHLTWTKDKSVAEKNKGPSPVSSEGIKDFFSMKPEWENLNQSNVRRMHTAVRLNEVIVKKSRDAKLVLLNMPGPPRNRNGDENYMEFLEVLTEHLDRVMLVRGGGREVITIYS
RAM inhibit = inhibitors of the yeast RAM network, primary screen, dse1pr::URA3 reporter, 5-FOA selection; S. cerevisiae dse1pr::URA3 reporter, 5-FOA growth OD615, 2 d; analog-sensitive cbk1-as2 kinase mutant strain; inhibition, % at 50 µM; actives 1.8% (n = 190,000);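 active = inhibition above a set limit, 3 SD over mean compound inhibition, cut at about 8.4% in these data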;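 also: 0% = DMSO-only wells with no growth and 100% = 10 µM 1-NA-PP1 full growth; inhibition rescues growth on 5-FOA so higher OD means more RAM inhibition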
KCC2 sec1 = KCC2 modulators in sodium-free buffer, confirmation, cell-based, HEK293 KCC2, thallium flux, secondary assay; shares compounds with Cl transport mod; FluoZin2 fluorescence; active compounds read high; normalised thallium flux (F/F0 slope) at 10 µM; actives 15% (n = 3,700); AID 1713, 2009;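 active = thallium flux slope above the same plate's solvent-only control mean plus 3 SD; inconclusive = the two replicate wells disagree; inactive = no significant difference from solvent-only control wells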
KCC2 bumet counter = thallium flux persisting under bumetanide in KCC2 cells, confirmation, counter-screen for KCC2 modulator project, cell-based, HEK293 KCC2, FluoZin2, secondary assay 3; shares compounds with Cl transport mod; HEK293-KCC2 + bumetanide/ouabain; active compounds read high; normalized thallium flux at 10 µM; actives 49% (n = 3,700); AID 1714, 2009;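 active = thallium entry rate above the same plate's blocked-transporter control wells by more than 3 SD; inconclusive = the two repeat wells disagree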;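 also: raw slope of fluorescence over initial fluorescence between 10 and 20 s after thallium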
KCC2 secondary2 = KCC2 modulators without ouabain present, confirmation, cell-based, HEK293 KCC2, thallium flux, FluoZin2, secondary assay 2. shares compounds with Cl transport mod. thallium flux FluoZin2 fluorescence; actives lie on both sides; F/F0 rise rate, 10–20 s post-thallium. normalized thallium flux at 10 µM. actives 23% (n = 3,700). AID 1715, 2009;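 active = thallium flux slope more than 3 SD above or below the plate's solvent-only control mean, mostly below; inconclusive = the two repeat wells disagreed; inactive = no significant shift from solvent-only controls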;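 also: raw slope with 0.1% DMSO as baseline and bumetanide as block control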
HEK293 Tl flux = thallium flux modulation in parental HEK cells, confirmation, counter-screen for KCC2 modulator project, cell-based, counterscreen 1 | shares compounds with Cl transport mod | HEK293 parental cells, thallium flux FluoZin2, ouabain; baseline-ratio fluorescence slope, 10–20 s after thallium | thallium flux rate (normalised fluorescence) at 10 µM | actives 46% (n = 3,700);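 active = thallium flux rate significantly above the same plate's solvent-only control wells, beyond their mean plus 3 SD; inconclusive = the two replicate wells gave conflicting results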
KCC2 retest ouab = KCC2 inhibitors and activators, ouabain retest, confirmation, HEK-KCC2 cells | shares compounds with Cl transport mod | HEK293-KCC2, thallium flux FluoZin2 fluorescence; bidirectional: low = inhibitor, high = activator | raw Tl+ flux slope (below DMSO = inhibition, above = activation) at 10 µM | actives 48% (n = 3,700);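 active = thallium flux slope beyond 3 SD from same-plate DMSO control mean in most replicates, usually higher, sometimes lower; inconclusive = repeat tests gave conflicting results; inactive = no significant difference from controls in most replicates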;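 also: slope of initial-normalized fluorescence between seconds 10 and 20 after thallium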
HEK293 Tl flux2 = native HEK Tl+ uptake effects, second counter-screen – HEK cells, counterscreen 2, counter-screen for KCC2 modulator project, confirmation. AID 1718, 2009. thallium flux slope at 10 µM. HEK293 parental, thallium flux FluoZin-2 fluorescence slope. actives 33% (n = 3,700). shares compounds with Cl transport mod;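 active = thallium flux slope above the same plate's solvent-control mean plus 3 SD in both duplicate wells; inconclusive = duplicate wells that disagreed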;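 also: run without ouabain in cells lacking the KCC2 cotransporter; slope of fluorescence scaled to its starting value between 10 and 20 s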
Numbers without * were called inactive; u = inconclusive; x = not tested or not shown.

SMILES | WT yeast gro inh | Yeast lifespan up | BB579 growth dn | Cl transport mod | RAM inhibit | KCC2 sec1 | KCC2 bumet counter | KCC2 secondary2 | HEK293 Tl flux | KCC2 retest ouab | HEK293 Tl flux2
Cn1c(/N=C/c2ccc3c(c2)OCO3)nc2ccccc21 | 43 | -14 | -2 | -3.1* | 0 | 0.0075 | 0.0044 | u | 0.0073 | 0.017* | 0.01
Cc1cccc(-n2c(C)nc3cc(C(=O)NCc4ccc5c(c4)OCO5)ccc32)c1 | -9 | -2 | -15 | -0.55 | -1 | x | x | x | x | x | x
O=C(NCCc1ccc(Cl)cc1)C1CCN(S(=O)(=O)N2CCCC2)CC1 | 5 | -33 | -10 | -6.7* | 0 | 0.0068 | 0.0047 | 0.028 | 0.0078 | 0.019 | 0.011
COc1ccc(C2C(C#N)=C(N)Oc3cc(C)[nH]c(=O)c32)c(OC)c1OC (stereo not drawn) | 6 | -6 | -28 | x | 0 | 0.0093 | 0.0063 | 0.034 | 0.0088 | 0.019 | 0.012
COc1cccc(C(=O)NNC(=O)c2sccc2-n2cccc2)c1 | 0 | x | x | 5.9* | 1 | 0.0069 | 0.012* | 0.033 | 0.012* | 0.023 | 0.014*
CCN(CC)/C(Sc1ccccc1)=C(/C(Cl)=C(Cl)Cl)[N+](=O)[O-] | -5 | x | x | -1.4 | 0 | x | x | x | x | x | x
Cc1cc(C)cc(OCC(=O)Nc2ccc3c(c2)OCO3)c1 | 9 | x | x | -0.005 | 5 | x | x | x | x | x | x
Cc1c(N/C(=N/S(=O)(=O)c2ccc(Cl)cc2)c2ccccc2)c(=O)n(-c2ccccc2)n1C | 8 | 2 | -38 | -0.029 | 0 | x | x | x | x | x | x
N#CC(c1ccc(Cl)cc1)c1ccc2c(C(F)(F)F)cc(C(F)(F)F)nc2n1 (stereo not drawn) | 85* | -11 | 31 | 22* | 1 | 0.024* | 0.14* | 0.031 | 0.054* | 0.067* | 0.015*
Fc1ccc(F)c(C2=NNC(=Nc3ccccc3F)SC2)c1 | 63* | -7 | -2 | 5.9* | 1 | 0.0067 | 0.011* | 0.034 | 0.011* | 0.026* | 0.014*
O=C1C=C(NCCOC23CC4CC(CC(C4)C2)C3)C2(CCCCC2)O1 | 5 | x | x | -0.022 | 2 | x | x | x | x | x | x
COC(C#CCCN(C)C)(c1ccccc1)c1ccccc1 | -4 | 1 | -40 | -0.35 | 3 | x | x | x | x | x | x
O=[N+]([O-])c1cccc(C=Nc2cc3c(cc2Br)OCCO3)c1 | 3 | -8 | -15 | 1.5 | 2 | x | x | x | x | x | x
S=c1[nH]nc(Cc2c[nH]c3ccccc23)o1 | -11 | -3 | 0 | -5.5* | x | 0.0083 | 0.0057 | 0.023* | 0.0068 | 0.011* | 0.0094
CSc1ccccc1NC(=O)CN(C)CC(=O)Nc1ccccc1C(F)(F)F | -12 | x | x | -1.1 | -1 | x | x | x | x | x | x
Cc1cc(C)n(C2CC(=O)N(c3ccc(Cl)c(Cl)c3)C2=O)n1 (stereo not drawn) | x | x | x | 1.6 | x | x | x | x | x | x | x

Source: PubChem BioAssay
